Converted amounts (≈) assume the structure as drawn. The source made the active and inactive calls. The rule behind the calls is not given here.
Key:
[1] = organism: Oryctolagus cuniculus; assay: In vitro ability to inhibit the herpes HSV-2 virus; Inactive; type: functional, organism-based; conditions: herpes simplex virus
[2] = organism: Cavia porcellus; assay: Effect on the growth of Herpes simplex Type 1 on the skin of Guinea pigs infected intradermally on day 3 at 5 % concentration; type: functional
Summary of the method: (§1)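 Guinea pigs (Hartley, 350–400 g) were infected intradermally on an epilated flank with undiluted HSV-1 AA strain and treated with topical cream. Supernatants of lesion skin scrapings were diluted 10⁻¹ to 10⁻⁸ and titered by plaque assay on BSC-1 monolayers in triplicate: 1 h adsorption at 37 °C, agarose overlay, 4 days at 37 °C, formalin fixation, crystal violet staining, plaques counted.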

[3] = organism: Cavia porcellus; assay: Effect on the development of Herpetic vesicles in Guinea pigs infected intradermally with Herpes virus Hominis, Type 1,AA strain on day 2 at 5 % concentration; type: functional
Summary of the method: (§2)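 Albino Hartley guinea pigs (350–400 g) were infected intradermally with 0.05 mL undiluted HSV-1 AA strain, delivered by vaccination gun into a 12 mm marked area on an epilated flank. Topical cream treatment followed. Vesicle development was scored daily.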

[4] = organism: Cavia porcellus; assay: Effect on the growth of Herpes simplex Type 1 on the skin of Guinea pigs infected intradermally on day 2 at 5 % concentration; type: functional; summary of the method: as §1
[5] = organism: Cavia porcellus; assay: Effect on the development of Herpetic vesicles in Guinea pigs infected intradermally with Herpes virus Hominis, Type 1,AA strain on day 1 at 5% concentration; type: functional
Summary of the method: (§3)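 Hartley albino guinea pigs (350–400 g) were infected with undiluted HSV-1 AA strain, 0.05 mL placed in a 12-mm circle on an epilated flank and given intradermally by vaccination gun. Test article was a topical cream, with treatment starting 24 h postinfection. Mean vesicle score was recorded on days 1–5 against placebo and nonmedicated groups.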

[6] = organism: Cavia porcellus; assay: Effect on the growth of Herpes simplex Type 1 on the skin of Guinea pigs infected intradermally on day 4 at 5 % concentration; type: functional; summary of the method: as §1
[7] = organism: Cavia porcellus; assay: Effect on the development of Herpetic vesicles in Guinea pigs infected intradermally with Herpes virus Hominis, Type 1,AA strain on day 4 at 5 % concentration; type: functional; summary of the method: as §2
[8] = organism: Cavia porcellus; assay: Effect on the growth of Herpes simplex Type 1 on the skin of Guinea pigs infected intradermally on day 1 at 5% concentration; type: functional
Summary of the method: (§4)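 Guinea pigs were infected intradermally with HSV-1 on an epilated flank and treated topically with cream. Virus in skin-scraping supernatants was titered by plaque assay on BSC-1 monolayers. Dilutions of 10⁻¹ to 10⁻⁸ in Eagle's medium with 2% FCS were plated in triplicate and adsorbed 1 h at 37 °C. An agarose overlay followed, with 4 days' incubation, formalin fixation, crystal violet staining and plaque counting.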

[9] = organism: Cavia porcellus; assay: Effect on the growth of Herpes simplex Type 1 on the skin of Guinea pigs infected intradermally on day 3 at 8 % concentration; type: functional; summary of the method: as §4
[10] = organism: Cavia porcellus; assay: Effect on the growth of Herpes simplex Type 1 on the skin of Guinea pigs infected intradermally on day 4 at 8 % concentration; type: functional; summary of the method: as §4
[11] = organism: Cavia porcellus; assay: Effect on the growth of Herpes simplex Type 1 on the skin of Guinea pigs infected intradermally on day 2 at 8 % concentration; type: functional; summary of the method: as §4
[12] = organism: Cavia porcellus; assay: Effect on the development of Herpetic vesicles in Guinea pigs infected intradermally with Herpes virus Hominis, Type 1,AA strain on day 1 at 8 % concentration; type: functional; summary of the method: as §3
[13] = organism: Cavia porcellus; assay: Effect on the growth of Herpes simplex Type 1 on the skin of Guinea pigs infected intradermally on day 1 at 8 % concentration; type: functional; summary of the method: as §4
[14] = organism: Cavia porcellus; assay: Effect on the development of Herpetic vesicles in Guinea pigs infected intradermally with Herpes virus Hominis, Type 1,AA strain on day 3 at 8 % concentration; type: functional; summary of the method: as §3
[15] = organism: Cavia porcellus; assay: Effect on the development of Herpetic vesicles in Guinea pigs infected intradermally with Herpes virus Hominis, Type 1,AA strain on day 2 at 8 % concentration; type: functional; summary of the method: as §3
[16] = organism: Cavia porcellus; assay: Effect on the development of Herpetic vesicles in Guinea pigs infected intradermally with Herpes virus Hominis, Type 1,AA strain on day 4 at 8 % concentration; type: functional; summary of the method: as §3
[17] = organism: Mus musculus; assay: Average survival rate of mice infected intravaginally with herpes simplex virus type 2 at daily dosage of 10%(treatment initiated 4-h postinfection and continued for 7 days); type: functional
Summary of the method: (§5)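 Mice infected intravaginally with HSV-2. Test agent suspended in gum tragacanth and applied intravaginally. Survival recorded.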

[18] = organism: Cavia porcellus; assay: Effect on the development of Herpetic vesicles in Guinea pigs infected intradermally with Herpes virus Hominis, Type 1,AA strain on day 3 at 5 % concentration; type: functional; summary of the method: as §2
[19] = organism: Cavia porcellus; assay: Effect on the growth of Herpes simplex Type 1 on the skin of Guinea pigs infected intradermally on day 1 at 5 % concentration; type: functional; summary of the method: as §1
[20] = organism: Cavia porcellus; assay: Effect of compound in a vanishing cream base on the development of Herpetic vesicles in Guinea pigs infected intradermally with Herpesvirus Hominis, Type 1, AA strain and the virus titer was determined at 10% conc. on day 3; type: functional
[21] = organism: Cavia porcellus; assay: Effect of compound in a vanishing cream base on the development of Herpetic vesicles in Guinea pigs infected intradermally with Herpesvirus Hominis, Type 1, AA strain and the virus titer was determined at 5% conc. on day 4; type: functional
[22] = organism: Cavia porcellus; assay: Effect of compound in a vanishing cream on the development of Herpetic vesicles in Guinea pigs infected intradermally with Herpes virus Hominis, Type 1,AA strain on day 3 at 5 % concentration; type: functional
Summary of the method: (§6)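 Albino Hartley guinea pigs (350–400 g) were infected intradermally with 0.05 mL undiluted HSV-1 AA strain, delivered by vaccination gun into a 12 mm circle on an epilated flank. Test agent was applied as a topical cream starting 24 h postinfection. Lesions were scored daily for mean vesicle score over days 1–5.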

[23] = organism: Cavia porcellus; assay: Effect of compound in a vanishing cream on the development of Herpetic vesicles in Guinea pigs infected intradermally with Herpes virus Hominis, Type 1,AA strain on day 4 at 5 % concentration; type: functional; summary of the method: as §6
[24] = organism: Cavia porcellus; assay: Effect of compound in a vanishing cream on the development of Herpetic vesicles in Guinea pigs infected intradermally with Herpes virus Hominis, Type 1,AA strain on day 2 at 10 % concentration; type: functional; summary of the method: as §6
[25] = organism: Cavia porcellus; assay: Effect of compound in a vanishing cream base on the development of Herpetic vesicles in Guinea pigs infected intradermally with Herpesvirus Hominis, Type 1, AA strain and the virus titer was determined at 5% conc. on day 1; type: functional
[26] = organism: Cavia porcellus; assay: Effect of compound in a vanishing cream on the development of Herpetic vesicles in Guinea pigs infected intradermally with Herpes virus Hominis, Type 1,AA strain on day 1 at 5 % concentration; type: functional; summary of the method: as §6
[27] = organism: Cavia porcellus; assay: Effect of compound in a vanishing cream base on the development of Herpetic vesicles in Guinea pigs infected intradermally with Herpesvirus Hominis, Type 1, AA strain and the virus titer was determined at 10% conc. on day 2; type: functional
[28] = organism: Mus musculus; assay: Average survival rate of mice infected intravaginally with herpes simplex virus type 2 at daily dosage of 5%(treatment initiated 4-h postinfection and continued for 7 days); type: functional; summary of the method: as §5
[29] = organism: Mus musculus; assay: Percent survival rate of mice infected intravaginally with herpes simplex virus type 2 at daily dosage of 10%(treatment initiated 4-h postinfection and continued for 7 days); type: functional; summary of the method: as §5
[30] = organism: Cavia porcellus; assay: Effect on the development of Herpetic vesicles in Guinea pigs infected intradermally with Herpes virus Hominis, Type 1,AA strain on day 1 at 5 % concentration; type: functional; summary of the method: as §2
[31] = organism: Cavia porcellus; assay: Effect of compound in a vanishing cream base on the development of Herpetic vesicles in Guinea pigs infected intradermally with Herpesvirus Hominis, Type 1, AA strain and the virus titer was determined at 10% conc. on day 5; type: functional
[32] = organism: Mus musculus; assay: Percent survival rate of mice infected intravaginally with herpes simplex virus type 2 at daily dosage of 5%(treatment initiated 4-h postinfection and continued for 7 days); type: functional; summary of the method: as §5
[33] = organism: Cavia porcellus; assay: Effect of compound in a vanishing cream base on the development of Herpetic vesicles in Guinea pigs infected intradermally with Herpesvirus Hominis, Type 1, AA strain and the virus titer was determined at 5% conc. on day 2; type: functional
[34] = organism: Cavia porcellus; assay: Effect of compound in a vanishing cream on the development of Herpetic vesicles in Guinea pigs infected intradermally with Herpes virus Hominis, Type 1,AA strain on day 3 at 10 % concentration; type: functional; summary of the method: as §6
[35] = organism: Mus musculus; assay: Percent survival rate of mice infected intravaginally with herpes simplex virus type 2 at daily dosage of 2.5%(treatment initiated 4-h postinfection and continued for 7 days); type: functional; summary of the method: as §5
[36] = organism: Cavia porcellus; assay: Effect of compound in a vanishing cream on the development of Herpetic vesicles in Guinea pigs infected intradermally with Herpes virus Hominis, Type 1,AA strain on day 1 at 10 % concentration; type: functional; summary of the method: as §6
[37] = organism: Cavia porcellus; assay: Effect of compound in a vanishing cream on the development of Herpetic vesicles in Guinea pigs infected intradermally with Herpes virus Hominis, Type 1,AA strain on day 5 at 5% concentration; type: functional; summary of the method: as §6
[38] = In vitro ability to inhibit the herpes HSV-2 virus; type: functional, herpes simplex virus; conditions: Oryctolagus cuniculus
[39] = organism: Cavia porcellus; assay: Effect of compound in a vanishing cream on the development of Herpetic vesicles in Guinea pigs infected intradermally with Herpes virus Hominis, Type 1,AA strain on day 2 at 5 % concentration; type: functional; summary of the method: as §6
[40] = organism: Cavia porcellus; assay: Effect of compound in a vanishing cream on the development of Herpetic vesicles in Guinea pigs infected intradermally with Herpes virus Hominis, Type 1,AA strain on day 4 at 10 % concentration; type: functional; summary of the method: as §6
[41] = organism: Cavia porcellus; assay: Effect of compound in a vanishing cream on the development of Herpetic vesicles in Guinea pigs infected intradermally with Herpes virus Hominis, Type 1,AA strain on day 5 at 10 % concentration; type: functional; summary of the method: as §6
[42] = organism: Cavia porcellus; assay: Effect of compound in a vanishing cream base on the development of Herpetic vesicles in Guinea pigs infected intradermally with Herpesvirus Hominis, Type 1, AA strain and the virus titer was determined at 10% conc. on day 1; type: functional

## CCOP(=O)(CCCOc1ccc(OC)cc1Cl)OCC
[1]
  MIC: inactive

## CCOP(=O)(CCOc1ccc(O)cc1)OCC
[1]
  MIC: inactive

## CCOP(=O)(CCOc1ccc(OC(C)=O)cc1)OCC
[1]
  MIC: inactive

## COc1ccc(OCCCCCCP(=O)(O)O)c(Cl)c1
[1]
  MIC: inactive

## Nc1nc2c(ncn2COCCO)c(=O)[nH]1 [ACYCLOVIR]
[2]
  Log geometric mean: 3.31 pfu mg-1
[3]
  Mean vesicle score: 0.83
[4]
  Log geometric mean: 4.09 pfu mg-1
[5]
  Mean vesicle score: 0.58
[6]
  Log geometric mean: 2.13 pfu mg-1
[7]
  Mean vesicle score: 1
[8]
  Log geometric mean: 4.3 pfu mg-1

## CCC(=O)C(CCCCCCOc1ccc(OC)cc1Cl)C(=O)CC [ARILDONE]
[9]
  Log geometric mean: 2.92 ppfu mg-1
[10]
  Log geometric mean: 2.62 pfu mg-1
[11]
  Log geometric mean: 4.07 pfu mg-1
[12]
  Mean vesicle score: 0.33
[13]
  Log geometric mean: 4.13 pfu mg-1
[14]
  Mean vesicle score: 0.92
[15]
  Mean vesicle score: 0.83
[16]
  Mean vesicle score: 0.83

## CCOP(=O)(CCCCCCOc1ccc(OC)cc1Cl)OCC [FOSARILATE]
[17]
  Average survival: >11.3 days
[18]
  Mean vesicle score: 0.5
[19]
  Log geometric mean: 4.23 pfu mg-1
[20]
  Log TCID50/mg: <1.6
[2]
  Log geometric mean: 0.79 pfu mg-1
[21]
  Log TCID50/mg: <1.25
[22]
  Mean vesicle score: 0.75
[23]
  Mean vesicle score: 1
[24]
  Mean vesicle score: 0.83
[25]
  Log TCID50/mg: 3.94
[3]
  Mean vesicle score: 0.75
[26]
  Mean vesicle score: 0.75
[4]
  Log geometric mean: 0.96 pfu mg-1
[27]
  Log TCID50/mg: <1.34
[28]
  Average survival: >10.5 days
[6]
  Log geometric mean: 0.76 pfu mg-1
[29]
  Survival: 60%
[30]
  Mean vesicle score: 0.5
[31]
  Log TCID50/mg: <1.25
[32]
  Survival: 50%
[33]
  Log TCID50/mg: <1.41
[34]
  Mean vesicle score: 0.91
[35]
  Survival: 30%
[36]
  Mean vesicle score: 0.67
[37]
  Mean vesicle score: 0.67
[38]
  MIC: 3 µg/mL (≈ 7.92 µM)
[39]
  Mean vesicle score: 1.17
[40]
  Mean vesicle score: 0.92
[41]
  Mean vesicle score: 1.1
[42]
  Log TCID50/mg: 3.18

— ChEMBL document CHEMBL1122659, “Synthesis of some phosphonates with antiherpetic activity” (1984)
